Assay [1] concerns Mycobacterium tuberculosis. Kind of assay: Antimicrobial activity against Mycobacterium tuberculosis H37Rv at 50 ug/ml assessed as reduction of relative light units. The assay is classed as functional. On the set-up: scale not given: the % may be the effect or the level left. An outline of the steps: (§1)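 Luciferase reporter phage assay on M. tuberculosis H37Rv. Bacteria (McFarland No.2 suspension) in G7H9, with or without compound, incubated 72 h at 37 °C; two drug-free controls per sample. Phage phAE129 with CaCl2 added, then 4 h at 37 °C. D-luciferin (0.3 mM, citrate pH 4.5) added; RLU read after 10 s integration, duplicate readings averaged. Percent RLU reduction versus control; repeated if control mean RLU <1000.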

For assay [2], the system named is Mycobacterium tuberculosis. Briefly: Antimicrobial activity against Mycobacterium tuberculosis H37Rv at 100 ug/ml assessed as reduction of relative light units. The format is functional. The arrangement: scale not given: the % may be the effect or the level left. An outline of the steps: as §1

With `CSc1ccc(/C=C/C(=O)c2cccc(O)c2)cc1`, the Activity in assay [1] turned out to be 31.59%; in assay [2], 98.86%.

As to `COc1ccc(/C=C/C(=O)c2cccc(O)c2)cc1`, the values for the Activity in assay [1] and in assay [2] were 98.9% and 99.04%, respectively.

As to `CSc1ccc(/C=C/C(=O)c2ccccc2)cc1`, the Activity is 46.29% in assay [1] and 66.51% in assay [2].

On to `CSc1ccc(/C=C/C(=O)c2ccc(O)cc2)cc1`, for which the values for the Activity in assay [1] and in assay [2] were 29.25% and 55.16%, respectively.

As to `CSc1ccc(/C=C/C(=O)c2ccc(Br)cc2)cc1`, the Activity in assay [1] stood at 0%; in assay [2], 21.87%.

In the case of `COc1ccc(/C=C/C(=O)c2ccccc2)cc1` [4-METHOXY CHALCONE], the Activity in assay [1] stood at 58.75%; in assay [2], 65.08%.

On to `COc1ccccc1/C=C/C(=O)c1ccccc1`, for which the Activity in assay [1] came out at 66.07%; in assay [2] it was 72.98%.

For the compound `CSc1ccc(/C=C/C(=O)c2ccc(Cl)cc2)cc1`, the Activity came out at 24.06% in assay [1] and 48.83% in assay [2].

`O=C(/C=C/c1ccccc1)c1ccccc1` [CHALCONE]: the Activity in assay [1] was 41.93%; in assay [2], 50.64%.

On to `CSc1ccc(/C=C/C(=O)c2ccc(C)cc2)cc1`, for which the results for the Activity in assay [1] and in assay [2] were 16.88% and 51.59%, respectively.

With `CN(C)c1ccc(/C=C/C(=O)c2ccc(Cl)cc2Cl)cc1`, the values for the Activity in assay [1] and in assay [2] were 31.55% and 33.8%, respectively.

Turning to `CSc1ccc(/C=C/C(=O)c2ccccc2O)cc1`, the Activity in assay [1] is listed as 68.41%; in assay [2] it was 90.52%.

Regarding `CSc1ccc(/C=C/C(=O)c2ccc(Cl)cc2Cl)cc1`, the Activity in assay [1] and in assay [2] was 0% each time.

For the compound `CN(C)c1ccc(/C=C/C(=O)c2cccc([N+](=O)[O-])c2)cc1`, the Activity in assay [1] was determined as 90.06%; in assay [2], 96.22%.

For `COc1ccc(C(=O)/C=C/c2ccc(SC)cc2)cc1`, the values for the Activity in assay [1] and in assay [2] were 7.36% and 17.38%, respectively.

With `CSc1ccc(/C=C/C(=O)c2cccc([N+](=O)[O-])c2)cc1`, the Activity in assay [1] and in assay [2] was 0% in each case.

For `COc1ccc(/C=C/C(=O)c2cccc([N+](=O)[O-])c2)c(OC)c1`, the Activity was 92.19% in assay [1] and 96.45% in assay [2].

In the case of `CN(C)c1ccc(/C=C/C(=O)c2ccccc2)cc1`, the figures for the Activity in assay [1] and in assay [2] were 70.02% and 70.18%, respectively.

On to `COc1ccc(/C=C/C(=O)c2cccc([N+](=O)[O-])c2)cc1OC`, for which the Activity came to 64.61% in assay [1] and 89.27% in assay [2].

With `COc1ccccc1/C=C/C(=O)c1cccc([N+](=O)[O-])c1`, the Activity in assay [1] is recorded as 84.16%; in assay [2], 97.94%.

Regarding `COc1ccccc1/C=C/C(=O)c1ccc([N+](=O)[O-])cc1`, the results for the Activity in assay [1] and in assay [2] were 94.3% and 98.15%, respectively.

In the case of `CSc1ccc(/C=C/C(=O)c2ccc([N+](=O)[O-])cc2)cc1`, the Activity in assay [1] is 30.95%; in assay [2] it was 48.06%.

Take `COc1ccc(/C=C/C(=O)c2ccc(C)cc2)cc1`: the results for the Activity in assay [1] and in assay [2] were 60.24% and 98.52%, respectively.

For the compound `COc1cc(/C=C/C(=O)c2ccccc2)cc(OC)c1OC`, the Activity worked out at 43.16% in assay [1] and 63.9% in assay [2].

On to `COc1ccc(/C=C/C(=O)c2ccc(Cl)cc2Cl)cc1OC`, for which the Activity is recorded as 0% in assay [1] and 12.17% in assay [2].

The values above are taken from ChEMBL document CHEMBL1139140, “Synthesis, antimycobacterial activity evaluation, and QSAR studies of chalcone derivatives” (2007).
